Reference: the RNAGym collection of RNA variant scans (doi:10.1126/science.aae0568)
Variants at the floor of the assay were thinned out.

B1: tRNA (parent)
chain: GUUCCGUUGGCGUAAUGGUAACGCGUCUCCCUCCUAAGGAGAAGACUGCGGGUUCGAGUCCCGUACGGAACG

Variants of: B1
Assay: yeast fitness relative to wild type (ratio to wild type); higher = fitter; tRNA-Arg(CCU), competitive growth, 37 C, YPD
In short: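 Variants of the tRNA-Arg(CCU) gene were chemically synthesised with a 3% per-site mutation rate across 69 sites and placed at the native genomic locus in Saccharomyces cerevisiae. Six parallel replicates of the pooled strains were competed in YPD at 37°C for 24 hours, and gene amplicons from the start and end populations were read by 100-nucleotide paired-end sequencing. Darwinian fitness relative to wild type was derived from changes in genotype frequencies. Genotypes required ≥ 100 starting reads, and estimates < 0.5 were set to 0.5.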

Row | Variant | yeast fitness
1 | G17A C31A C33U | ≤ 0.5
2 | U16G C31G A65C | ≤ 0.5
3 | G17A C30U G63C A65C | 0.529
4 | U16C G39A C61G C62G | ≤ 0.5
5 | G17A C34A A70C | 0.631
6 | U16G C31G A45U | 0.974
7 | G17A C31U U35C A57G C62U | ≤ 0.5
8 | U16C G52A | 0.713
9 | G17A C30G G48A U53C | ≤ 0.5
10 | G17A C31U C49G A69U | ≤ 0.5
11 | U16C G56A | 1.01
12 | U16G C55U | 0.817
13 | U16G C55G | 0.544
14 | G17A A21U C34G G38C G56C | ≤ 0.5
15 | G17A A20U C24U U53A | ≤ 0.5
16 | G17A A21C U32C | ≤ 0.5
17 | G17A C30U | 0.82
18 | U16C U19C U35C | ≤ 0.5
19 | U16C C55U G67A | 0.528
20 | G17A C29U A57G U59C | ≤ 0.5
21 | U16G U26G C29A A57C | ≤ 0.5

Row | Variant | yeast fitness
22 | U16C U35A C61A A70U | 0.532
23 | G17A A21G G23A C27G A37U G44A C49U | ≤ 0.5
24 | U16G A57G C66U A69U | ≤ 0.5
25 | G17A C24U C46U C60A | ≤ 0.5
26 | U16C U19C A65G | 1.05
27 | U16G G23C G48A C61A C66U | 0.54
28 | U16C U28G C30G A40C A42U | ≤ 0.5
29 | U16C G17A C33U C49A C62G | 0.57
30 | G17A C24A U35A | ≤ 0.5
31 | U16C U54C G63A | 0.501
32 | U16G C24U C29G C49G A65G | 0.601
33 | U16G U28G C34U G63C | 0.608
34 | U16C C49G C55G C60A C62A G68A A69U | ≤ 0.5
35 | G17A A37C G52C G56C C60A U64A | ≤ 0.5
36 | U16G C22G C34G G50C A69U | 0.528
37 | U16C U35C U47C | ≤ 0.5
38 | G17A C31U U35C G56A A57G | ≤ 0.5
39 | U16G U35C G56C | ≤ 0.5
40 | G17A C31U C49G | ≤ 0.5
41 | G17A A20U C24U | 0.547
42 | G17A C34A C66A | ≤ 0.5

Row | Variant | yeast fitness
43 | U16G U54A C55U C66A | 0.58
44 | U16G A21U C46G | ≤ 0.5
45 | G17A C34A C62G | ≤ 0.5
46 | G17A A20G C34A A40G C66U | ≤ 0.5
47 | U16C U26A C46U G56A C61G G67A | ≤ 0.5
48 | G17A C27G G39C | ≤ 0.5
49 | U16C G23C C29G A43U G50A A65C | ≤ 0.5
50 | U16G A20C G25A A43U G50A C55U | ≤ 0.5
51 | U16G G39A C61G | ≤ 0.5
52 | U16G G44C G68A A69U | 0.609
53 | G17A C24G C27G A69C | ≤ 0.5
54 | U16G C31U G58A | 0.633
55 | U16C G56A A69U | 0.799
56 | G17A C34G G67U | ≤ 0.5
57 | U16C G58A | 0.87
58 | G17A A43G A45G G48A C62G | ≤ 0.5
59 | U16G C24G U26A G50A | 0.581
60 | U16C C55U | 0.831
61 | U16C G17C C27G A65U | ≤ 0.5
62 | U16G C61G A65U | ≤ 0.5
63 | G17A C31G G38C G63C | ≤ 0.5

Row | Variant | yeast fitness
64 | G17A A21C C27U C33A A37C | 0.566
65 | G17A A37U G38A | ≤ 0.5
66 | G17A C22A A45U A70U | ≤ 0.5
67 | U16C U26C C33U G63C | ≤ 0.5
68 | U16G G39A A45C C61A | 0.617
69 | U16G U35A A45C G52A | ≤ 0.5
70 | G17A A20G | 0.793
71 | G17A A21C C31U | ≤ 0.5
72 | G17A C30A A36C | ≤ 0.5
73 | G17A C24U C30U C46A | ≤ 0.5
74 | G17A C29U C49A C62U | ≤ 0.5
75 | U16G G44C C62A | 0.875
76 | U16G G44C C62U | 0.566
77 | U16C C62U C66U | 0.722
78 | U16G G48C | 0.835
79 | U16G C31A | 0.985
80 | U16G C60U | 0.772
81 | G17A A69U | 0.809
82 | G17A C22U A37C C55U | ≤ 0.5
83 | U16G C46U A69C | 1.07
